The target in series [1] is T1, Steroid hormone receptor ERR1 (Homo sapiens, UniProt P11474).
T1 sequence (P11474 whole entry): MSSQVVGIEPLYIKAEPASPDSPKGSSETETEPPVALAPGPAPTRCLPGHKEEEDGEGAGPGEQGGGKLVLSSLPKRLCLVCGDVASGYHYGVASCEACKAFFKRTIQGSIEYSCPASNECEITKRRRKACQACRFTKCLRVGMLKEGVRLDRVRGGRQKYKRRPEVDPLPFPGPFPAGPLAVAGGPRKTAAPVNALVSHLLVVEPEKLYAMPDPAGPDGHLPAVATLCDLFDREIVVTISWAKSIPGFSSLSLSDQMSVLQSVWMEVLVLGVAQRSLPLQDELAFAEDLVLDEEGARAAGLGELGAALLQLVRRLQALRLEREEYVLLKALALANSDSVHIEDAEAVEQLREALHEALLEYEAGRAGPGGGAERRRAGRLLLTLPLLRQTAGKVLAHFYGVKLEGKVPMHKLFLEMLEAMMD
Nature of the series: Inverse agonist activity at GAL4-DNA binding domain-fused human ERRalpha ligand binding domain expressed in HEK293 cells assessed as inhibition of transcriptional activity after 48 hrs by luciferase reporter gene assay. In kind it is cell-based. In a few lines: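 HEK293 cells at 1×10⁵/well in DMEM with 10% FBS, transfected at 70-80% confluency. Per well: 20 ng GAL4-DBD-ERRα-LBD, 20 ng UAS-Luc reporter and 5 ng pRL-TK control. After 6 h at 37°C, vehicle (0.05% DMSO) or compound added for 48 h. Dual-luciferase read-out.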
In general terms: A reporter such as luciferase makes a cellular process visible.

Series [2] addresses T2, Steroid hormone receptor ERR1 (Homo sapiens) (UniProt P11474).
T2 sequence (whole entry): T1 sequence (P11474 whole entry)
Kind of series: Inverse agonist activity at ERRalpha in human MDA-MB-231 cells assessed as down regulation of pS2 mRNA expression at 5 to 10 uM after 48 hrs by qRT-PCR analysis. It is filed as cell-based. In a few lines: (§1)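 MDA-MB-231 cells in 6-well plates at […]. Exposed to vehicle (DMSO) or compound for 48 h, then mRNA of ERRα target genes (PGC-1α, PDK4, osteopontin/SPP1, pS2/TFF1) quantified by real-time RT-PCR. Mean ± S.E.M. of three independent experiments.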
(In general: Real-time PCR tracks product formation cycle by cycle.)

For another series, the system named is MDA-MB-435. Nature of the series: Antiproliferative activity against ER deficient human MDA-MB-435 cells after 48 hrs by CCK-8 assay. It is filed as functional, cell-based. The following applies: MDA-MB-435, 48 h. In general terms: Tetrazolium dyes change colour on reduction, which living cells bring about.
The test system of another series is T47D. Kind of series: Antiproliferative activity against human T47D cells harboring ER after 48 hrs by CCK-8 assay. In kind it is functional, cell-based.
The subject of series [3] is MDA-MB-231. Nature of the series: Induction of ROS generation in human MDA-MB-231 cells after 24 hrs by DCFH-DA staining based fluorescence assay. It is filed as functional, cell-based. In a few lines: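 MDA-MB-231 cells in 96-well plates pretreated with 1-30 µmol/l compound for 24 h at 37 °C. Then loaded with DCFH-DA (10 µmol/l) for 30 min. Fluorescence read at ex 488/em 535 nm on a plate reader and expressed relative to untreated cells. Mean ± SEM, n=4.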

The next series concerns A549. Kind of series: Antiproliferative activity against human A549 cells after 48 hrs by CCK-8 assay. In kind it is functional, cell-based. The following applies: A549, 48 h.
The test system of series [4] is MDA-MB-231. Nature of the series: Cell migration rate in human MDA-MB-231 cells at 20 uM after 48 hrs by crystal violet staining-based transwell assay relative to control. Particulars: MDA-MB-231, 48 h.
In series [5] the target is T2, Steroid hormone receptor ERR1 (Homo sapiens). Nature of the series: Inverse agonist activity at ERRalpha in human MDA-MB-231 cells assessed as down regulation of osteopontin mRNA expression at 5 to 10 uM after 48 hrs by qRT-PCR analysis. It is filed as cell-based. In a few lines: as §1
Series [6] concerns MDA-MB-231. Kind of series: Antitumor activity against human MDA-MB-231 cells xenografted in BALB/c nude mouse assessed as tumor volume at 30 mg/kg administered every other day for 28 days and measured after 30 days (reference value: 1500 mm3). It is filed as functional.
For a further series, the system named is PC-3. Nature of the series: Antiproliferative activity against human PC3 cells after 48 hrs by CCK-8 assay. In kind it is functional, cell-based. Particulars: PC-3, 48 h.
In series [7] the test system is MDA-MB-231. Kind of series: Inhibition of cell migration in human MDA-MB-231 cells […] by crystal violet staining-based transwell assay. In kind it is functional.
A further series relates to MCF7. Nature of the series: Antiproliferative activity against human MCF7 cells harboring ER after 48 hrs by CCK-8 assay. In kind it is functional, cell-based. The following applies: MCF7, 48 h.
The next series has as its system HeLa. Nature of the series: Antiproliferative activity against human HeLa cells after 48 hrs by CCK-8 assay. It is filed as functional, cell-based.
Series [8] relates to MDA-MB-231. Nature of the series: Effect on steady state ERRalpha mRNA expression in human MDA-MB-231 cells at 5 to 10 uM after 48 hrs by qRT-PCR analysis. It is filed as ADME, cell-based. The following applies: mda-mb-231, 48 h.
Series [9] deals with MDA-MB-231. Kind of series: Cell migration rate in human MDA-MB-231 cells at 10 uM after 48 hrs by crystal violet staining-based transwell assay relative to control. Particulars: MDA-MB-231, 48 h.
Series [10] concerns the target T2, Steroid hormone receptor ERR1 (Homo sapiens). Nature of the series: Inverse agonist activity at ERRalpha in human MDA-MB-231 cells assessed as down regulation of PGC-1alpha mRNA expression at 5 to 10 uM after 48 hrs by qRT-PCR analysis. It is filed as cell-based. In a few lines:
as §1

Series [11] shares this target. Nature of the series: Inverse agonist activity at ERRalpha in human MDA-MB-231 cells assessed as down regulation of PDK4 mRNA expression at 5 to 10 uM after 48 hrs by qRT-PCR analysis. It is filed as cell-based. The procedure, abridged: as §1
Series [12] relates to MDA-MB-231. Nature of the series: Cell migration rate in human MDA-MB-231 cells at 5 uM after 48 hrs by crystal violet staining-based transwell assay relative to control. Particulars: MDA-MB-231, 48 h.
The next series deals with LNCaP. Nature of the series: Antiproliferative activity against human LNCAP cells after 48 hrs by CCK-8 assay. It is filed as functional, cell-based.
The test system of series [13] is MDA-MB-231. Kind of series: Induction of apoptosis in human in human MDA-MB-231 cells at 10 uM after 48 hrs by Annexin V-FITC staining based fluorescence microscopic analysis.
In series [14] the target is T1, Steroid hormone receptor ERR1. Nature of the series: (§2) Inhibition of fluorescein-labeled PGC-1alpha binding to GAL4-DNA binding domain-fused human ERRalpha ligand binding domain expressed in HEK293 cells in presence of terbium chelate by TR-FRET assay. In kind it is cell-based.
The target of series [15] is T2, Steroid hormone receptor ERR1 (Homo sapiens). The description is as §2. In kind it is cell-based.
Series [16] has as its system MDA-MB-231. Nature of the series: Antitumor activity against human MDA-MB-231 cells xenografted in BALB/c nude mouse assessed as reduction in tumor growth at 30 to 100 mg/kg administered every other day […]. It is filed as functional, organism-based.
Series [17] concerns MDA-MB-231. Nature of the series: Antitumor activity against human MDA-MB-231 cells xenografted in BALB/c nude mouse assessed as tumor size at 30 mg/kg administered every other day for 28 days measured after 30 days relative to control. It is filed as functional. In a few lines:
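MDA-MB-231 cells suspended in PBS injected subcutaneously into the right flank of 6-week-old BALB/c nude mice. Once tumors averaged >100 mm³, mice were randomized into groups of 10 and given vehicle, test compound or cyclophosphamide 30 mg/kg, dosed every other day. Mice were weighed 3 times weekly. Tumor volume = length × width² × 0.5 and was compared with the vehicle group.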

The subject of series [18] is MDA-MB-231. Nature of the series: Antiproliferative activity against ER deficient human MDA-MB-231 cells after 48 hrs by CCK-8 assay. The following applies: MDA-MB-231, 48 h. It is filed as functional, cell-based. In a few lines: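 Cells seeded in 96-well plates and cultured overnight, then exposed to a range of compound concentrations for 48 h. CCK-8 reagent added and incubated 2 h at 37°C. Read-out is optical density at 450 nm. MDA-MB-231 maintained in L-15 with 10% FBS, L-glutamine, sodium pyruvate, pen/strep at 37°C, 5% CO2.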

Structures are written as SMILES. Active and inactive are the calls of the source. The calls are words filed in the database; no cut-off is given here.

What is called IC50 is the concentration that gives 50% inhibition. Consider `CCOc1cc(NS(C)(=O)=O)c(OCC)cc1CNC(=O)Nc1ccc(OCC)c(C(=O)Nc2cccc(OC)c2)c1`, for which the IC50 in [1] is 4.23 µM.

On to `CCOc1cc(NS(C)(=O)=O)c(OCC)cc1CNC(=O)Nc1ccc(OCC)c(C(=O)NCc2ccc(OC)cc2)c1`, for which the result (in [2]; with MDA-MB-231 [3]; in [5]; in series [10]; in series [11]; in the series on MDA-MB-231 [13]) was Active. In addition, the IC50 with MDA-MB-435 stood at 2530 nM; in the series with T47D, 8.31 µM; with A549, 4.84 µM; in the series on PC-3, 5.01 µM; in the series on MCF7, 14.1 µM; in the series with HeLa it was 6.25 µM. Also, the half-inhibitory concentration (IC50) in [1] came out at 1.9 µM; in the series with LNCaP, 11.4 µM; in series [14] it was 610 nM; with MDA-MB-231 [18], 1460 nM. For the same compound, the migration rate % at 20 µM in the series with MDA-MB-231 [4] amounted to 17.8%. For the same compound, the Activity was 720 mm3 in the series with MDA-MB-231 [6], “Non-Toxic” in the series on MDA-MB-231 [8] and 40.9% with MDA-MB-231 [17]. The inhibition result (in the series with MDA-MB-231 [7]; in series [15]) was “Dose-dependent effect” throughout. Besides, in the series on MDA-MB-231 [9], the migration rate % at 10 µM was 39.3%. For the same compound, the migration rate % at 5 µM in the series on MDA-MB-231 [12] was determined as 53.2%. In the series with MDA-MB-231 [16], the TGI result was “Active”.

Regarding `CCOc1cc(NS(C)(=O)=O)c(OCC)cc1CNC(=O)Nc1ccc(OCC)c(C(=O)Nc2ccccc2)c1`, in [1], the IC50 was found to be 3.72 µM.

Take `CCOc1cc(NS(C)(=O)=O)c(OCC)cc1CNC(=O)Nc1ccc(OCc2ccccc2)c(C(=O)OC)c1`: the IC50 in series [1] was 4.06 µM.

For the compound `CCCCOc1ccc(NC(=O)NCc2cc(OCC)c(NS(C)(=O)=O)cc2OCC)cc1C(=O)OC`, the IC50 in series [1] was found to be 3.43 µM.

For the compound `CCOc1cc(NS(C)(=O)=O)c(OCC)cc1CNC(=O)Nc1ccc(OCC)c(C(=O)Nc2ccc(C)cc2)c1`, in series [1], the half-maximal inhibitory concentration (IC50) turned out to be 3.04 µM.

Consider `CCOc1cc(NS(C)(=O)=O)c(OCC)cc1CNC(=O)Nc1ccc(OCC)c(C(=O)NC(C)C)c1`, for which the IC50 in series [1] stood at 3.48 µM.

For the compound `CCOc1cc(NS(C)(=O)=O)c(OCC)cc1CNC(=O)Nc1ccc(OCC)c(C(=O)NCc2ccccc2)c1`, in series [1], the concentration for half-maximal inhibition (IC50) is 3.81 µM.

As for `O=P1(N(CCCl)CCCl)NCCCO1` (centres undefined) [CYCLOPHOSPHAMIDE ANHYDROUS], the Activity in the series with MDA-MB-231 [17] is listed as 50.1%.

For the compound `CCOc1cc(NS(C)(=O)=O)c(OCC)cc1CNC(=O)Nc1ccccc1`, in series [1], the IC50 turned out to be 21.1 µM.

Source of the values: ChEMBL document CHEMBL4138107, “The discovery of novel, potent ERR-alpha inverse agonists for the treatment of triple negative breast cancer” (Eur J Med Chem, 2017).
